From ChEMBL document CHEMBL1671800, “Synthesis and antimycobacterial properties of N-substituted 6-amino-5-cyanopyrazine-2-carboxamides” (2011)
Converted amounts (≈) assume the structure as drawn. The source made the active and inactive calls. The rule behind the calls is not given here.

What was measured:
[1] = test system: Mycobacterium tuberculosis; assay: Antimycobacterial activity against Mycobacterium tuberculosis H37Rv CNCTC My 331/88 after 14 days by microdilution method; format: functional; details: H37Rv CNCTC My 331/88, 336 h
Method in brief: (§1)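 Compounds in DMSO were diluted in Šula's semisynthetic medium, pH 5.5, to final 200–3.125 μg/mL, with DMSO at most 1% (v/v). Mycobacteria were added as a suspension in isotonic saline and grown at 37 °C. MIC was read visually after 14 days as the lowest concentration inhibiting growth.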

Mycobacterium kansasii = assay: Antimycobacterial activity against Mycobacterium kansasii CNCTC My 235/80 after 6 days by microdilution method; format: functional; details: CNCTC My 235/80, 144 h
Method in brief: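 Compounds were dissolved in DMSO and diluted in Šula's semisynthetic medium at pH 5.5, at final concentrations of 200 to 3.125 μg/mL in twofold steps; DMSO stayed ≤1% v/v. The strain was added as a suspension in isotonic saline and incubated at 37 °C. Growth was read visually after 6 days; MIC is the lowest concentration that inhibited growth. Pyrazinamide served as standard.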

Mycobacterium avium [2] = assay: Antimycobacterial activity against Mycobacterium avium CNCTC My 80/72 after 14 days by microdilution method; format: functional; details: CNCTC My 80/72, 336 h; method in brief: as §1
Mycobacterium avium [3] = assay: Antimycobacterial activity against Mycobacterium avium CNCTC My 152/73 after 14 days by microdilution method; format: functional; details: CNCTC My 152/73, 336 h; method in brief: as §1
Staphylococcus aureus [4] = assay: Antibacterial activity against Staphylococcus aureus CCM 4516/08 after 24 to 48 hrs by broth microdilution method; format: functional, organism-based
Method in brief: (§2)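 Strains subcultured on Mueller-Hinton agar at 35 °C and passaged onto MHA before testing. Inoculum suspended in sterile 0.85% saline and adjusted to 0.5 McFarland (1.5×10^8 CFU/mL). Compounds in DMSO (final ≤1% v/v) in Mueller-Hinton broth at pH 7.0, with medium and DMSO-alone controls. Static incubation at 35 °C; MIC taken as 95% growth inhibition versus control at 24 and 48 h.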

Escherichia coli = assay: Antibacterial activity against Escherichia coli CCM 4517 after 24 to 48 hrs by broth microdilution method; format: functional, organism-based; method in brief: as §2
Pseudomonas aeruginosa = assay: Antibacterial activity against Pseudomonas aeruginosa CCM 1961 after 24 to 48 hrs by broth microdilution method; format: functional, organism-based; method in brief: as §2
Staphylococcus aureus [5] = assay: Antibacterial activity against methicillin-resistant Staphylococcus aureus H 5996/08 after 24 to 48 hrs by broth microdilution method; format: functional, organism-based
Method in brief: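 Strains were subcultured on Mueller-Hinton agar at 35 °C, and the inoculum was suspended in 0.85% saline to 0.5 McFarland (1.5×10^8 CFU/mL). Microdilution was done in Mueller-Hinton broth, pH 7.0, with final DMSO at most 1% (v/v). MIC, set at 95% growth inhibition versus control, was read after 24 and 48 h of static incubation at 35 °C.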

[6] = test system: Staphylococcus epidermidis; assay: Antibacterial activity against Staphylococcus epidermidis H 6966/08 after 24 to 48 hrs by broth microdilution method; format: functional, organism-based
Enterobacter sp. = assay: Antibacterial activity against Enterobacter sp. J 14365/ 08 after 24 to 48 hrs by broth microdilution method; format: functional, organism-based
Klebsiella pneumoniae [7] = assay: Antibacterial activity against Klebsiella pneumoniae D11750/08 after 24 to 48 hrs by broth microdilution method; format: functional, organism-based
Klebsiella pneumoniae [8] = assay: Antibacterial activity against ESBL-positive Klebsiella pneumoniae J 14368/08 after 24 to 48 hrs by broth microdilution method; format: functional, organism-based
Candida albicans [9] = assay: Antifungal activity against Candida albicans ATCC 44859 after 24 hrs by broth microdilution method; format: functional
Method in brief: (§3)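 Broth microdilution. Compounds in DMSO were diluted twofold in RPMI 1640 with glutamine, buffered to pH 7.0 with MOPS. Final DMSO was at most 2.5% (v/v). Plates were incubated statically, in the dark and humid, at 35 °C and read at 24 and 48 h.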

Candida tropicalis [10] = assay: Antifungal activity against Candida tropicalis 156 after 24 hrs by broth microdilution method; format: functional; method in brief: as §3
Pichia kudriavzevii [11] = assay: Antifungal activity against Candida krusei E28 after 24 hrs by broth microdilution method; format: functional; method in brief: as §3
Nakaseomyces glabratus [12] = assay: Antifungal activity against Candida glabrata 20/I after 24 hrs by broth microdilution method; format: functional; method in brief: as §3
Trichosporon beigelii [13] = assay: Antifungal activity against Trichosporon beigelii 1188 after 24 hrs by broth microdilution method; format: functional; method in brief: as §3
Aspergillus fumigatus [14] = assay: Antifungal activity against Aspergillus fumigatus 231 after 24 hrs by broth microdilution method; format: functional; method in brief: as §3
Lichtheimia corymbifera [15] = assay: Antifungal activity against Absidia corymbifera 272 after 24 hrs by broth microdilution method; format: functional; method in brief: as §3
[16] = test system: Trichophyton mentagrophytes; assay: Antifungal activity against Trichophyton mentagrophytes 445 after 72 hrs by broth microdilution method; format: functional
Method in brief: (§4)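 Trichophyton mentagrophytes was tested by twofold broth microdilution in MOPS-buffered RPMI 1640 with glutamine, pH 7.0, with final DMSO at most 2.5% (v/v). Incubation was static, dark and humid at 35 °C, and plates were read at 72 and 120 h.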

[17] = test system: Trichophyton mentagrophytes; assay: Antifungal activity against Trichophyton mentagrophytes 445 after 120 hrs by broth microdilution method; format: functional; method in brief: as §4
Candida albicans [18] = assay: Antifungal activity against Candida albicans ATCC 44859 after 48 hrs by broth microdilution method; format: functional; method in brief: as §3
Candida tropicalis [19] = assay: Antifungal activity against Candida tropicalis 156 after 48 hrs by broth microdilution method; format: functional; method in brief: as §3
Pichia kudriavzevii [20] = assay: Antifungal activity against Candida krusei E28 after 48 hrs by broth microdilution method; format: functional; method in brief: as §3
Nakaseomyces glabratus [21] = assay: Antifungal activity against Candida glabrata 20/I after 48 hrs by broth microdilution method; format: functional; method in brief: as §3
Trichosporon beigelii [22] = assay: Antifungal activity against Trichosporon beigelii 1188 after 48 hrs by broth microdilution method; format: functional; method in brief: as §3
Aspergillus fumigatus [23] = assay: Antifungal activity against Aspergillus fumigatus 231 after 48 hrs by broth microdilution method; format: functional; method in brief: as §3
Lichtheimia corymbifera [24] = assay: Antifungal activity against Absidia corymbifera 272 after 48 hrs by broth microdilution method; format: functional; method in brief: as §3

Compound	MIC [1] [µg/mL]	MIC (Mycobacterium kansasii) [µg/mL]	MIC (Mycobacterium avium [2]) [µg/mL]	MIC (Mycobacterium avium [3]) [µg/mL]	Activity (Staphylococcus aureus [4])	Activity (Escherichia coli)	Activity (Pseudomonas aeruginosa)	Activity (Staphylococcus aureus [5])	Activity [6]	Activity (Enterobacter sp.)	Activity (Klebsiella pneumoniae [7])	Activity (Klebsiella pneumoniae [8])	further results
CCCCCCNc1nc(C(N)=O)cnc1C#N	12.5 (≈ 50.5 µM)	> 200	> 200	> 200	inactive	inactive	inactive	inactive	inactive	inactive	inactive	inactive	
CCN(CC)c1nc(C(N)=O)cnc1C#N	> 200	> 200	> 200	> 200	inactive	inactive	inactive	inactive	inactive	inactive	inactive	inactive	
N#Cc1ncc(C(N)=O)nc1NC1CCCC1	> 200	> 200	> 200	> 200	inactive	inactive	inactive	inactive	inactive	inactive	inactive	inactive	
CCCCNc1nc(C(N)=O)cnc1C#N	> 200	> 200	> 200	> 200	inactive	inactive	inactive	inactive	inactive	inactive	inactive	inactive	
CN1CCN(c2nc(C(N)=O)cnc2C#N)CC1	> 200	> 200	> 200	> 200	inactive	inactive	inactive	inactive	inactive	inactive	inactive	inactive	
CCCNc1nc(C(N)=O)cnc1C#N	50 (≈ 244 µM)	> 200	> 200	> 200	inactive	inactive	inactive	inactive	inactive	inactive	inactive	inactive	
CNc1nc(C(N)=O)cnc1C#N	200 (≈ 1130 µM)	> 200	> 200	> 200	inactive	inactive	inactive	inactive	inactive	inactive	inactive	inactive	
NC(=O)c1cnccn1 [PYRAZINAMIDE]	12.5 (≈ 102 µM)	> 200	> 200	> 200									
N#Cc1ncc(C(N)=O)nc1NC1CCCCC1	> 200	> 200	> 200	> 200	inactive	inactive	inactive	inactive	inactive	inactive	inactive	inactive	
OC(Cn1cncn1)(Cn1cncn1)c1ccc(F)cc1F [FLUCONAZOLE]													MIC (Candida albicans [9]; ATCC 44859, 24 h): 0.24 µM (≈ 0.0735 µg/mL); MIC (Candida tropicalis [10]; Candida tropicalis, 156, 24 h): > 500 µM; MIC (Pichia kudriavzevii [11]; E28, 24 h): 125 µM (≈ 38.3 µg/mL); MIC (Nakaseomyces glabratus [12]): 62.5 µM (≈ 19.1 µg/mL); MIC (Trichosporon beigelii [13]; Trichosporon beigelii, 1188, 24 h): 250 µM (≈ 76.6 µg/mL); MIC (Aspergillus fumigatus [14]; Aspergillus fumigatus, 231, 24 h): > 500 µM; MIC (Lichtheimia corymbifera [15]; Lichtheimia corymbifera, 272, 24 h): > 500 µM; MIC ([16]; Trichophyton mentagrophytes, 445, 72 h): 7.81 µM (≈ 2.39 µg/mL); MIC ([17]; Trichophyton mentagrophytes, 445, 120 h): 125 µM (≈ 38.3 µg/mL); MIC (Candida albicans [18]; ATCC 44859, 48 h): 0.24 µM (≈ 0.0735 µg/mL); MIC (Candida tropicalis [19]; Candida tropicalis, 156, 48 h): > 500 µM; MIC (Pichia kudriavzevii [20]; E28, 48 h): 250 µM (≈ 76.6 µg/mL); MIC (Nakaseomyces glabratus [21]): 250 µM (≈ 76.6 µg/mL); MIC (Trichosporon beigelii [22]; Trichosporon beigelii, 1188, 48 h): 500 µM (≈ 153 µg/mL); MIC (Aspergillus fumigatus [23]; Aspergillus fumigatus, 231, 48 h): > 500 µM; MIC (Lichtheimia corymbifera [24]; Lichtheimia corymbifera, 272, 48 h): > 500 µM
CCNc1nc(C(N)=O)cnc1C#N	100 (≈ 523 µM)	> 200	> 200	> 200	inactive	inactive	inactive	inactive	inactive	inactive	inactive	inactive	
NYSTATIN													MIC (Candida albicans [9]): 0.98 µM; MIC (Candida tropicalis [10]): 1.95 µM; MIC (Pichia kudriavzevii [11]): 1.95 µM; MIC (Nakaseomyces glabratus [12]): 1.95 µM; MIC (Trichosporon beigelii [13]): 1.95 µM; MIC (Aspergillus fumigatus [14]): 1.95 µM; MIC (Lichtheimia corymbifera [15]): 15.6 µM; MIC [16]: 3.9 µM; MIC [17]: 7.81 µM; MIC (Candida albicans [18]): 1.95 µM; MIC (Candida tropicalis [19]): 3.9 µM; MIC (Pichia kudriavzevii [20]): 3.9 µM; MIC (Nakaseomyces glabratus [21]): 1.95 µM; MIC (Trichosporon beigelii [22]): 1.95 µM; MIC (Aspergillus fumigatus [23]): 3.9 µM; MIC (Lichtheimia corymbifera [24]): 31.2 µM
N#Cc1ncc(C(N)=O)nc1NC1CCCCCC1	> 200	> 200	> 200	> 200	inactive	inactive	inactive	inactive	inactive	inactive	inactive	inactive	
N#Cc1ncc(C(N)=O)nc1N1CCOCC1	> 200	> 200	> 200	> 200	inactive	inactive	inactive	inactive	inactive	inactive	inactive	inactive	
CCCCCCCNc1nc(C(N)=O)cnc1C#N	12.5 (≈ 47.8 µM)	100 (≈ 383 µM)	100 (≈ 383 µM)	100 (≈ 383 µM)	inactive	inactive	inactive	inactive	inactive	inactive	inactive	inactive	
CCCCCCCCNc1nc(C(N)=O)cnc1C#N	> 200	> 200	> 200	> 200	inactive	inactive	inactive	inactive	inactive	inactive	inactive	inactive	
